Mot1-301 SUMO: inhibitors of SUMOylation pathway: yeast Mot1-301 growth rescue; 1% of 320,000 active; S. cerevisiae Mot1-301 growth rescue, ATP luminescence, 38.5C; percent above DMSO median, 100 means doubled; growth rescue, % at 18.8 µM;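 active means every valid replicate shows activation above 250% relative to neutral control wells; inactive means the rest, any valid replicate at or below 250%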;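 further: OY570 slx delta 5 strain wells were the positive control but not used for scaling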
Statin myotox sup: suppressors of simvastatin-induced myotoxicity in C2C12 myotubes. ATP luminescence, 48 h; scaled: DMSO 0, geranylgeraniol control 100. rescue of ATP level, % at 7.49 µM. 0.78% of 330,000 active;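 active means mean ATP rescue above about 67%, or every replicate alone reaching that limit, limit read from the data, passing the limit was not always enough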;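 further: myotubes were challenged with 10 µM simvastatin during compound exposure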
ARFGAP1 inhibitor: inhibits rat ARF GTPase activating protein 1; Q62848; Arfgap1-stimulated ARF1 GTP hydrolysis, GDP FP detection; inhibition, % at 16.5 µM; 0.26% of 360,000 active; AID 651572;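 active means inhibition above a per-plate limit, mean inhibition of low control wells plus 3 SD, cut at about 25% in these data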;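 further: 0% = DMSO wells with enzyme and 100% = wells lacking Arfgap1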
Target sequence (Q62848 1-136 limits assumed): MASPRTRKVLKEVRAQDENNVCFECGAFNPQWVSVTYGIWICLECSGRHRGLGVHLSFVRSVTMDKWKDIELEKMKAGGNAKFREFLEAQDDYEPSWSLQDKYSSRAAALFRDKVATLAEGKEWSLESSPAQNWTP
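Material: truncated rat Arfgap1 GAP domain; Incubation: compound-enzyme preincubation 20 min, reaction 120 min, detection 60 min, 25 °C; Read-out: percent inhibition of Arfgap1-stimulated GTP hydrolysis; Technique: FP, GDP Alexa 633 tracer displaced from anti-GDP antibody, 620/688 nm; Controls: No-Arfgap1 wells (100%) versus DMSO full-reaction wells (0%); Replication: single well per compound.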
APOBEC3A inh: human APOBEC3A DNA deaminase inhibition; P31941; recombinant A3A, FAM/TAMRA ssDNA deamination fluorescence; inhibition, % at 20 µM; 0.41% of 330,000 active;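 active means at least 40% inhibition at 20 µM here, with at most 30% in a related deaminase screen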;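 further: plate controls were A3A with DMSO for no effect and wells lacking A3A enzyme for full effect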
Target sequence (P31941 whole entry, looked up): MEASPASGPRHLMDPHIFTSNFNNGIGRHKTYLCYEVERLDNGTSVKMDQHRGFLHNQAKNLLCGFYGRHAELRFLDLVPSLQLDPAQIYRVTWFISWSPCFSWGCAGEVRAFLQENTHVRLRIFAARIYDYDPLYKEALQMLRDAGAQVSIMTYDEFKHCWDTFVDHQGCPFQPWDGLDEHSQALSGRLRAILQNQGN
ASAP1 GAP inh: blocks human ASAP1-stimulated Arf1 GTP hydrolysis; 0.19% of 360,000 active; Q9ULH1; GDP FP detection; AID 624377; inhibition, % at 16.5 µM; in the data active means inhibition above about 25%;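 further: 0% = vehicle with enzyme and substrate and 100% = no enzyme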
A3G deaminase: APOBEC3G (human) deaminase inhibition; recombinant A3G, ssDNA deamination FAM/TAMRA fluorescence; inhibition, % at 20 µM; 0.28% of 330,000 active; AID 493012;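 active means inhibition of at least 40% at 20 µM, with no more than 30% in the related APOBEC3A deaminase screen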;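 further: plate controls were DMSO wells with A3G for no effect and wells lacking A3G enzyme for full effect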
* hit, by the source's call; / = not tested or not shown; + = active, no number. Compounds with a hit are over-represented: about 2.1% of the library has one in this group of screens.

SMILES	Mot1-301 SUMO	Statin myotox sup	ARFGAP1 inhibitor	APOBEC3A inh	ASAP1 GAP inh	A3G deaminase
COC(=O)c1scc(C)c1NC(=O)C1CCCCC1	-30	83*	-8	1	-9	2
N#C/C(=N\Nc1cccc2ccccc12)c1nnc2n1CCCCC2	+	/	-2	-1	0	-5
CC(C)(C)OC(=O)N1CCC(C(=O)N[C@@H](Cc2ccccc2)C(=O)O)CC1	-20	115*	10	5	-3	-4
CC1=C(C(=O)OC(C)C)C2(O)C(=O)c3ccccc3C2(O)N1 (stereo not given)	9	7	19	-3	-5	-4
O=C(NC(=S)NCCN1CCOCC1)c1ccccc1Cl	5	20	7	2	-8	-1
Cc1c(C2(O)CCCCC2)[nH]c2ccc(C(F)(F)F)cc12	301*	-8	11	5	6	-3
O=C(C[C@@H]1C[C@H]2c3cc(NC(=O)c4cccnc4)ccc3O[C@H]2[C@H](CO)O1)NCc1ccccn1	/	-5	/	/	/	/
CN1[C@@H]2c3ccc(-c4ccc(F)cc4)c(=O)n3C[C@@H]2[C@@H](CO)[C@@H]1C(=O)Nc1ccccc1	/	-4	/	/	/	/
COc1cccc(S(=O)(=O)Nc2ccc3c(c2)[C@H]2C[C@H](CC(=O)NCc4ccccc4F)O[C@@H](CO)[C@H]2O3)c1	/	4	/	/	/	/
COc1ccc(/C=C(\NC(=O)c2ccccc2)C(=O)NCc2cccnc2)cc1	270*	-4	10	4	0	3
O=S(=O)(NCC[C@@H]1CC[C@@H](NS(=O)(=O)c2ccccc2Cl)[C@@H](CO)O1)c1ccc(F)cc1	/	7	/	/	/	/
CCNC(=O)c1c(NC(=O)C2COc3ccccc3O2)sc2c1CCCC2 (stereo not given)	-1	/	-7	1	-5	-5
Cc1ccc(-c2nc3ccccc3[nH]2)cc1NC(=O)c1ccco1	/	116*	-3	0	1	-2
CCOC(=O)N1CCN(S(=O)(=O)c2ccc3[nH]cc(C(=O)O)c(=O)c3c2)CC1	-3	97*	8	9	10	12
O=C(C[C@H]1C=C[C@H](NC(=O)C2CC2)[C@@H](CO)O1)NCCCN1CCOCC1	/	-5	/	/	/	/
O=C(Nc1ccccc1N1CCCCC1)c1cc(S(=O)(=O)N2CCOCC2)ccc1Cl	-1	/	1	-2	11	-6
O=C1CC(c2ccccc2)Oc2cc(O)cc(O)c21 (stereo not given)	8	13	-4	2	2	2
Cc1ccc(C(C(=O)NC2CCCC2)N(C(=O)Cc2cccs2)c2ccc3c(c2)OCCO3)cc1 (stereo not given)	-6	106*	-1	-1	-10	0
COc1ccc(OC)c(S(=O)(=O)Nc2ccccc2C)c1	-8	100*	3	-1	-7	1
O=C(CCl)NC1CCCc2ccccc21 (stereo not given)	-10	/	3	5	5	15
CCOc1ccc(S(=O)(=O)Nc2ccc3c(c2)c2c(n3S(=O)(=O)c3ccc(OCC)cc3)CCCC2=O)cc1	877*	/	-4	-2	-1	-3
COc1cccc2sc(N3CCN(C(=O)c4ccc([N+](=O)[O-])o4)CC3)nc12	-7	47	/	-1	/	12
Oc1[nH]c2ccccc2c1C=Nc1ccc2c(c1)OCO2	-5	118*	-3	0	-11	1
CCCNC(=O)N(C)C[C@@H]1Oc2ncc(-c3ccncc3)cc2C(=O)N([C@@H](C)CO)C[C@@H]1C	/	12	/	/	/	/
COc1cc(/C=N/NS(=O)(=O)c2ccc(C)cc2)ccc1OCc1ccc(C(=O)O)cc1	-3	/	9	-5	-10	-10
SMILES	Mot1-301 SUMO	Statin myotox sup	ARFGAP1 inhibitor	APOBEC3A inh	ASAP1 GAP inh	A3G deaminase
Cc1ccc(COc2ccc(/C=N/O)cc2)cc1	1	/	2	-2	0	-6
N#C/C(=C/c1cc[nH]c1)C(N)=S	295*	/	-2	8	3	10
C/C(=N\NC(=O)CNc1ccccc1Cl)C(C)(C)C	2	72*	3	3	-6	2
Cc1cc(C)cc(NC(=O)Cn2nnc(C(=O)NCc3ccccc3Cl)c2N)c1	7	-1	8	2	22	-2
Cc1cc(C)nc(SCC(=O)NC2=NN=C(c3ccc(Br)cc3)CS2)n1	0	145*	-8	-4	4	-2
Cc1c(C(=O)Nc2ccc(S(=O)(=O)N(C)C3CCN(C)CC3)cc2)oc2ccccc12	-2	-14	0	1	-1	-5
CCS(=O)(=O)c1ccc(-c2csc(-c3ccc(Cl)cc3)n2)c(Cl)c1Cl	10	103*	-8	2	12	0
Cc1ccc(S(=O)(=O)N(C)C[C@H]2Oc3c(NC(=O)Nc4ccc5c(c4)OCO5)cccc3C(=O)N([C@H](C)CO)C[C@@H]2C)cc1	/	-2	/	/	/	/
CCC/C(=C1/c2ccccc2C(=O)N1c1ccccc1)c1ccc(O[C@@H]2CCCCO2)cc1	11	-3	-4	2	-14	1
COc1ccccc1C(=O)NCC(=O)OCC(=O)c1cccc2ccccc12	321*	-2	9	0	-9	-6
COCC(=O)N(C)C[C@H]1Oc2cc(C#CC(C)C)ccc2S(=O)(=O)N([C@@H](C)CO)C[C@H]1C	/	28	/	/	/	/
N/C(=N\OC(=O)c1ccc(Cl)cc1)c1nonc1N	294*	8	-3	0	-3	-7
COc1cc(OC)cc(C(=O)NCc2cccnc2)c1	-14	129*	-8	-1	5	-5
O=CN1CCC(=O)N(Cc2ccccc2)c2ccccc21	0	109*	2	-4	-8	-13
O=C(C[C@@H]1C[C@H]2c3cc(NC(=O)C4CCOCC4)ccc3O[C@H]2[C@H](CO)O1)NCc1ccccn1	/	-4	/	/	/	/
CCCCN1/C(=C/c2cccc[n+]2C)Sc2cc(NC(C)=O)ccc21	-7	-42	-7	80	-2	32
COc1cccc(-c2nn(-c3ccccc3)cc2CN(C)C(C)c2ccncn2)c1 (stereo not given)	190	/	-6	-1	3	-3
COc1ccccc1N1CCN(Cc2nc3ccsc3c(=O)[nH]2)CC1	29	126*	17	-3	-2	-10
COc1cc(OC)c2c(c1O)OC(c1ccccc1)CC2=O (stereo not given)	696*	-2	-11	5	5	6
C[C@H]1CN([C@@H](C)CO)C(=O)Cc2cc(NS(=O)(=O)c3ccc(F)cc3)ccc2O[C@@H]1CN(C)Cc1ccc(Cl)c(Cl)c1	/	69*	/	/	/	/
CC1=CC2=NC(=O)/C(=C/c3cccs3)C(=N)N2O1	-11	/	-7	1	5	4

Screens deposited in PubChem BioAssay by several laboratories.
